Here are results for ten molecules from ChEMBL document CHEMBL1157580, “Interaction of (benzylidene-hydrazono)-1,4-dihydropyridines with beta-amyloid, acetylcholine, and butyrylcholine esterases” (Bioorg Med Chem, 2010).

A short description of data set [1]: Octanol-water partition coefficient, log P at pH 7.4 by RP-HPLC. Format: physicochemical. The gist of the method: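 Reversed-phase HPLC on an endcapped RP18 column (5 µm). Eluent methanol/phosphate buffer pH 7.4 (70/30) with 0.02% N,N-dimethylhexylamine, 1.0 ml flow. Analytes at 4 µg/ml in methanol, run in duplicate. Capacity factors converted to log P through a calibration against 2-phenylethanol, benzene, dimethylaniline, toluene, biphenyl and anthracene.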

In data set [2] the target is Acetylcholinesterase (Electrophorus electricus, UniProt O42275). Nature of the data set: Inhibition of electric eel AChE by modified Ellman's method. Summed up: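 Ellman-based assay. IC50 is the concentration giving 50% loss of AChE activity, reported as mean ± SEM from n = 3-6 experiments.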
Sequence of Acetylcholinesterase (O42275 whole entry): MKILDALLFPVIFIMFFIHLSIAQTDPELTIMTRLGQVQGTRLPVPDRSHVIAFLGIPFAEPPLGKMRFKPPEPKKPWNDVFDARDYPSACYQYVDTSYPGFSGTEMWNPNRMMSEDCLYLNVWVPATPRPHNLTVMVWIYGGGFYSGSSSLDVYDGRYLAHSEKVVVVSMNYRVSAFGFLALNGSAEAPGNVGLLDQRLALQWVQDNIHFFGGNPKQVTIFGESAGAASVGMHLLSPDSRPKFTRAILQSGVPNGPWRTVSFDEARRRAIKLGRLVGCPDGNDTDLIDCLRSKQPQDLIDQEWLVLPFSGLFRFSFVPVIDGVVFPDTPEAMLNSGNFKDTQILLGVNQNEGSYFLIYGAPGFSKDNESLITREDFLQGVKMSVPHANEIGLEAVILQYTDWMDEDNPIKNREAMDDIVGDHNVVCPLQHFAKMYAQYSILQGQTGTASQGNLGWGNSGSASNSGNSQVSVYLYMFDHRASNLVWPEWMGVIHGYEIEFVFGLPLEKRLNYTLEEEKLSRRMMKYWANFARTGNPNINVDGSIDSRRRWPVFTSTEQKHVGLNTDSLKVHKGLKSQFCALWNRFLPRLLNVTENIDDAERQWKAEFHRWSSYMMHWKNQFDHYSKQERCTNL
For data set [3], the target named is Cholinesterase (Equus caballus, UniProt P81908). Nature of the data set: Inhibition of horse serum BuChE by modified Ellman's method.
Sequence of Cholinesterase (P81908 whole entry, the tested form may be a part): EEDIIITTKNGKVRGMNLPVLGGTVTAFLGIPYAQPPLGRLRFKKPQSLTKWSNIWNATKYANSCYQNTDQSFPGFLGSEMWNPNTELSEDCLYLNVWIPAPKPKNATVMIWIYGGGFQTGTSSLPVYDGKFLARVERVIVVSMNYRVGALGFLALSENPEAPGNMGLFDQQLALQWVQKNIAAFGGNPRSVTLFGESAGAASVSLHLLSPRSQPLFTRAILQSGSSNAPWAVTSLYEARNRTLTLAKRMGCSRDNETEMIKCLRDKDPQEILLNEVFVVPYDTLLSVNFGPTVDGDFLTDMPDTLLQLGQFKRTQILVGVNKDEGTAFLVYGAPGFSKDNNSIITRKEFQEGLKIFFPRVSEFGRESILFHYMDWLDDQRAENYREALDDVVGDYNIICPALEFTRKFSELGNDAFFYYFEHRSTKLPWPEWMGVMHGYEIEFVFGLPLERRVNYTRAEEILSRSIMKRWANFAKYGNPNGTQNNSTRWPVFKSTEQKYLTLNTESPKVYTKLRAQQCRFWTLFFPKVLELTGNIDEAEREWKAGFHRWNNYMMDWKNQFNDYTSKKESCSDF
Data set [4] can be described thus: Inhibition of fibril formation of amyloid beta (1-40) catalytic domain containing HHQKLVFFAED sequence at 0.5 mM by thioflavin T assay.
Data set [5] can be described thus: Induction of fibril destruction of amyloid beta (1-40) catalytic domain containing HHQKLVFFAED sequence by modified thioflavin T assay.
The nature of data set [6]: Inhibition of amyloid beta (1-40) fibril formation by thioflavin T formation assay. The gist of the method:
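HFIP-pretreated Aβ film taken up in DMSO as a 2 mM stock, stored at -20 °C for at most three days. Diluted to 100 µM final peptide in 25 mM NaH2PO4, 120 mM NaCl, 3 µM thioflavin T, 0.02% NaN3, pH 7.4. Inhibitors at 0.005–0.5 mM. Incubated at 37 °C. Fluorescence read at excitation 450 nm, emission 482 nm.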

Data set [7] is described as follows: Inhibition of fibril formation of amyloid beta (1-40) catalytic domain containing HHQKLVFFAED sequence by thioflavin T assay.
Data set [8] can be described thus: Partition coefficient, log P at pH 5 by shake flask method. Format: physicochemical. The note with it: octanol/water. The gist of the method: (§1)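 Shake flask with octanol and phosphate buffer at the stated pH, each phase pre-saturated with the other overnight. Compound at 10^-5 mol/l in buffer-saturated octanol, absorbance (A0) read between 314 and 360 nm. Equal volumes shaken 4 h at 37 °C, left overnight, then centrifuged. Aqueous-layer absorbance (A1) read; log P = log((A0−A1)/A1).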

A short description of data set [9]: Partition coefficient, log P at pH 6 by shake flask method. Format: physicochemical. The note with it: octanol/water. The gist of the method:
as §1

Data set [10] is described as follows: Partition coefficient, log P at pH 7 by shake flask method. The note with it: octanol/water. Format: physicochemical. Summed up:
as §1

Data set [11] can be described thus: Partition coefficient, log P at pH 7.4 by shake flask method. The note with it: octanol/water. It is filed as physicochemical. Summed up: as §1
Data set [12] in a line: Dissociation constant, pKa at pH 7.4. Format: physicochemical. Summed up: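 Potentiometric titration: compound dissolved in 0.15 M KCl for constant ionic strength, with 30% dioxane or 80% methanol as co-solvent modifier. pH brought to 1.8 with 0.5 M HCl, then titrated with 0.5 M KOH. Dissociation constants determined at several modifier levels and pKa obtained by extrapolation of the calibration line. Electrode calibrated by blank titrations of 0.15 M KCl.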

Calls of active or inactive are those of the source. The calls are words filed in the database; no cut-off is given here.

On to `Cn1ccc(=N/N=C/c2c(Cl)cccc2Cl)cc1`, for which, in data set [1], the logP came to 3.4. Besides, the IC50 came to 739 µM in [2] and 11 µM in data set [3]. In data set [4], this molecule returned an inhibition of 60%. In addition, in data set [5], the result was inactive.

For `Clc1cccc(Cl)c1CO/N=C/c1cc[n+](CCC[n+]2ccc(/C=N/OCc3c(Cl)cccc3Cl)cc2)cc1.[Br-].[Br-]`, in [1], the logP is listed as 0.65. Also, the IC50 stood at 0.34 µM in data set [2] and 1.83 µM in data set [3]. Further, the inhibition entry in [6] and in data set [7] was “Active” throughout.

`Clc1cccc(Cl)c1/C=N/N=c1ccn(Cc2c(Cl)cccc2Cl)cc1` showed a logP in data set [1] of 4. In addition, the logD in [8] is 0.8; in [9], 1.5; in [10], 2.2; in data set [11] it was 3.4. The molecule also came in with an IC50 in data set [2] of 6.4 µM. The inhibition entry in [6] is “Active”. Further, in [5], the Activity result is “Dose-dependent effect”.

As to `Clc1cccc(Cl)c1/C=N/N=c1ccn(CCCc2ccccc2)cc1`, in data set [12], the pKa came to 8.7. This molecule also came in with a logP in [1] of 3.7. Further, the logD in data set [8] turned out to be 0.7; in data set [9] it was 0.9; in data set [10] it was 1.3; in data set [11], 3.2. For the same molecule, the IC50 in [2] turned out to be 5.66 µM; in data set [3], 10 µM. Moreover, in [6], the inhibition result was “Active”. Further, the inhibition entry in [7] was “Dose-dependent effect”. Moreover, the Activity result in [5] was “Dose-dependent effect”.

For the molecule `Clc1cccc(Cl)c1CO/N=C/c1cc[n+](CCCc2ccccc2)cc1`, the IC50 in data set [2] is 0.18 µM; in data set [3] it was 2.78 µM. For the same molecule, the inhibition entry in [6] and in data set [7] was “Active” in each case.

`Clc1cccc(Cl)c1CO/N=C/C1CCN(CCCc2ccccc2)CC1` gave a pKa in data set [12] of 7.1. This molecule also returned a logP in [1] of 3.6. The same molecule came in with an IC50 in data set [2] of 19.1 µM.

In turn, `Clc1cccc(Cl)c1/C=N/N=c1ccn(CCc2ccccc2)cc1` gave a logP in [1] of 3.9. The IC50 in [2] stood at 56.7 µM; in [3], 9 µM. In [7], the inhibition entry was “Dose-dependent effect”. In addition, the Activity result in data set [5] is “Dose-dependent effect”.

As to `Nc1ccc(O)cc1` [4-AMINOPHENOL], the IC50 in data set [6] came out at 90 µM; in data set [7], 83 µM.

For `Clc1cccc(Cl)c1/C=N/N=c1ccn(Cc2ccccc2)cc1`, the logP in data set [1] stood at 3.5. Moreover, the values for the IC50 in data set [2] and in data set [3] were 17.4 µM and 8 µM, respectively. Further, in data set [5], the Activity entry was “Dose-dependent effect”.

`Clc1cccc(Cl)c1CON=C1CCN(CCCc2ccccc2)CC1`: the pKa in [12] came out at 5.7. For the same molecule, the logP in [1] is listed as 4.3. For the same molecule, the IC50 is 12 µM in [2] and more than 100 µM in [3].
